How the values were obtained:
MCF7 [1] = test: Drug uptake in human MCF7 cells at 0.5 to 1.0 MBq/mL after 1 hr in normoxic condition by gamma counting; assay type: ADME, cell-based; settings: mcf7, 1 h
Method in brief: (§1)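 MCF-7 cells in RPMI 1640 with 10% FBS were seeded at 100,000 cells/well and grown 24 h, then held 4 h normoxic (5% CO2) or hypoxic (5% CO2/95% N2 chamber, 37 °C). ¹⁸F-labeled tracer (0.5–1.0 MBq/mL in PBS) was added for 1 h at 37 °C. Cells were washed twice with PBS, lysed in 1 M NaOH, and gamma counted. Uptake is expressed as % of added activity; 6 replicates.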

MCF7 [2] = test: Drug uptake in human MCF7 cells at 0.5 to 1.0 MBq/mL after 1 hr in hypoxic condition by gamma counting; assay type: ADME, cell-based; settings: mcf7, 1 h; method in brief: as §1
[3] = 1-Octanol-phosphate buffer partition coefficient, log P of the compound at pH 7.4 after 30 mins by shake-flask method; assay type: physicochemical
Method in brief: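 Shake-flask: about 0.01–0.1 mg/mL compound shaken in 1-octanol and 50 mM phosphate buffer (pH 7.4) for 30 min at room temperature. Equal amounts of each phase quantified by HPLC UV absorbance (C18, isocratic ethanol:water). Triplicate, mean ± SD.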

[4] = Drug metabolism of the compound assessed as reduction rate assessed per unit of enzyme in anoxic conditions in presence of bovine milk xanthine oxidase; assay type: physicochemical; settings: cattle
Method in brief: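 Xanthine oxidase in PBS (0.118 unit) added to 0.29 mM xanthine (reducing substrate) plus 0.12 mM nitroaromatic (oxidizing substrate) in 50 mM PBS pH 7.5 at 37 °C. Solutions argon-degassed 20 min; sealed cuvette. Rate taken from initial absorbance loss at λmax (>325 nm) or at the 249 nm isosbestic point, converted to nmol/min via extinction coefficients. Triplicate, mean ± SD.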

MCF7 [5] = test: Drug uptake in human MCF7 cells at 0.5 to 1.0 MBq/mL after 1 hr measured 60 mins post wash out in normoxic condition by gamma counting; assay type: ADME, cell-based; settings: mcf7, 1 h
Method in brief: (§2)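 MCF-7 cells were preconditioned 4 h normoxic or hypoxic (5% CO2/95% N2), then given ¹⁸F tracer (0.5–1.0 MBq/mL) for 1 h at 37 °C. Radioactive medium was replaced with fresh RPMI 1640 (10% FBS) for a further 1 h under the same oxygen condition. Cells were then PBS-washed, lysed in 1 M NaOH and gamma counted. Retained activity is given as % of added.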

MCF7 [6] = test: Drug uptake in human MCF7 cells at 0.5 to 1.0 MBq/mL after 1 hr measured 60 mins post wash out in hypoxic condition by gamma counting; assay type: ADME, cell-based; settings: mcf7, 1 h; method in brief: as §2
MCF7 [7] = test: Drug uptake in human MCF7 cells at 30 GBq/umol after 1 hr in hypoxic condition by gamma counting; assay type: ADME, cell-based; settings: mcf7, 1 h
Method in brief: (§3)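 MCF-7 cells were grown in RPMI 1640 with 10% FBS and 1% P/S, seeded at 100,000 cells/well, and cultured 24 h at 37 °C in 5% CO2. They were then kept 4 h in a sealed chamber flushed with 5% CO2/95% N2 (10 L/min, 15 min). ¹⁸F-tracer (0.5–1.0 MBq/mL in PBS) was added for 1 h at 37 °C under hypoxia. Cells were PBS-washed twice, lysed in 1 M NaOH, and gamma-counted; uptake is % of added activity, n=6.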

MCF7 [8] = test: Drug uptake in human MCF7 cells at 30 MBq/umol after 1 hr in hypoxic condition by gamma counting; assay type: ADME, cell-based; settings: mcf7, 1 h; method in brief: as §3
MCF7 [9] = test: Drug uptake in human MCF7 cells at 0.3 MBq/umol after 1 hr in hypoxic condition by gamma counting; assay type: ADME, cell-based; settings: mcf7, 1 h; method in brief: as §3

SMILES	Drug uptake (MCF7 [1])	Drug uptake (MCF7 [2])	logD at 0.5 h [3]	Drug metabolism [4] [nmol/min/U]	other results
O=[N+]([O-])c1ccnn1Cc1cn(CCF)nn1			0.03	20	
O=[N+]([O-])c1cnc(NCc2cn(CC[18F])nn2)s1	Active	Active			Drug uptake (MCF7 [5]): Active; Drug uptake (MCF7 [6]): Active
O=[N+]([O-])c1nccn1Cc1cn(CCF)nn1			-0.41	36	
O=[N+]([O-])c1nccn1CC(O)C[18F] (stereo unspecified) [[18F]FLUOROMISONIDAZOLE]					Drug uptake (MCF7 [7]): 3.9%; Drug uptake (MCF7 [8]): 3.2%; Drug uptake (MCF7 [9]): 1.1%
O=[N+]([O-])c1ccnn1Cc1cn(CC[18F])nn1		Not Active			
O=[N+]([O-])c1nccn1CC(O)CF (stereo unspecified) [FLUOROMISONIDAZOLE]				37	

Further lines, with some results ahead:

Drug uptake (MCF7 [1])	Drug uptake (MCF7 [2])	logD at 0.5 h [3]	Drug metabolism [4] [nmol/min/U]	SMILES	other results
Active	Active			O=[N+]([O-])c1nccn1Cc1cn(CC[18F])nn1	
Active	Active			O=[N+]([O-])c1ncccc1NCc1cn(CC[18F])nn1	
		0.04	58	O=[N+]([O-])c1ncccc1NCc1cn(CCF)nn1	
		0.79	277	O=[N+]([O-])c1cnc(NCc2cn(CCF)nn2)s1	

Reference: ChEMBL document CHEMBL2157962, “A fluorous and click approach for screening potential PET probes: Evaluation of potential hypoxia biomarkers” (Bioorg Med Chem, 2012)
